In ChEMBL document CHEMBL1255483, “Intra- and extracellular activities of dicloxacillin against Staphylococcus aureus in vivo and in vitro” (Antimicrob Agents Chemother, 2010):
In brackets after ≈: the same amount, converted by molar mass. Activity calls are given as the source filed them. The rule behind the calls is not given here.

What was measured:
[1] = fT>MIC in Staphylococcus aureus E19977 infected NMRI mouse at 200 mg/kg administered every 6 hrs; type: functional
Outline: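 Calculated percentage of 24 h at steady state that free plasma DCX exceeds the strain MIC (microdilution, pH 7.4). Concentrations were simulated from single subcutaneous dose plasma curves in NMRI mice (S. lutea bioassay), adjusted with a square-root model of concentration-dependent free fraction from ultrafiltration. The regimen was dosed subcutaneously in mice infected intraperitoneally with 10^7.4 CFU, and peritoneal CFU were read after 24 h of therapy.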

Staphylococcus aureus [2] = assay: Bacteriostatic activity against Staphylococcus aureus ATCC 25923 after 24 hrs; type: functional
Outline: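 Extracellular broth time- and concentration-kill test. The inoculum was ~10⁶ CFU/ml, exposed to a wide range of DCX concentrations, with CFU counted after 5 and 24 h. The read-out was Δlog CFU/ml versus time zero (mean ± SD, n = 3). A sigmoidal fit with slope 1 gave Emax and EC50. Cstatic was read by graphical interpolation as the concentration giving no change from the inoculum.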

Staphylococcus aureus [3] = assay: Bacteriostatic activity against Staphylococcus aureus ATCC 25923 infected in human THP-1 cells at 10 times MIC after 5 hrs; type: functional, organism-based
Outline: (§1)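 Human THP-1 macrophages were infected with opsonized S. aureus at 4 bacteria per macrophage for 45 min. Non-phagocytized bacteria were removed by washing and a brief incubation in PBS with gentamicin 50 mg/liter. Cells were then incubated up to 24 h with DCX over a wide range of extracellular concentrations. The read-out was Δlog CFU per mg cell protein versus time zero (n = 3), with sigmoidal fitting and Cstatic by interpolation.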

Staphylococcus aureus [4] = assay: Bactericidal activity against Staphylococcus aureus E19977 assessed as log reduction in bacterial count at 100 times MIC after 24 hrs by time-kill assay; type: functional
Outline: (§2)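 Broth time-kill: MSSA at 10⁶ CFU/ml exposed to a wide range of dicloxacillin concentrations. CFU counted after 5 and 24 h and expressed as change in log₁₀ CFU/ml from time zero. Multiples refer to the MIC by CLSI microdilution at pH 7.4. n = 3.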

Staphylococcus aureus [5] = assay: Bactericidal activity against Staphylococcus aureus ATCC 25923 assessed as log reduction in bacterial count at 10 times MIC after 24 hrs by time-kill assay; type: functional; outline: as §2
Staphylococcus aureus [6] = assay: Bactericidal activity against Staphylococcus aureus ATCC 25923 assessed as log reduction in bacterial count at 10 times MIC after 5 hrs by time-kill assay; type: functional; outline: as §2
Staphylococcus aureus [7] = assay: Antimicrobial activity against Staphylococcus aureus E19977 infected in human THP1 cells assessed as log reduction in bacterial count at MIC after 24 hrs by time-kill assay; type: functional, THP-1
Outline: (§3)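 Intracellular model in THP-1 macrophages: opsonized S. aureus was added at 4 bacteria per macrophage for 45 min. Non-phagocytized bacteria were removed by washing and brief PBS incubation with gentamicin (50 mg/liter). Cells were then incubated up to 24 h with a wide range of extracellular dicloxacillin concentrations. Result is change in log₁₀ CFU per mg cell protein from time zero. n = 3.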

[8] = AUC (24 hrs) in NMRI mouse at 30 mg/kg, sc; type: ADME, organism-based; parameters: time < 24 hr, dose 30 mg/kg, route subcutaneous; settings: plasma
Outline: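 Single subcutaneous DCX doses given to NMRI mice. Blood was collected into EDTA tubes, and plasma drug was assayed by microbiological bioassay with S. lutea ATCC 9391 (detection limit 1.5 mg/liter, linear to 100 mg/liter). Values came from noncompartmental analysis. Terminal half-life was fitted monoexponentially to the last four time points. AUC24 combined the trapezoidal rule over mean points with exact integration of the fitted curve extrapolated to 24 h.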

[9] = Cmax in NMRI mouse at 60 mg/kg, sc; type: ADME, organism-based; parameters: dose 60 mg/kg, route subcutaneous; settings: in vivo
Outline: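 Single subcutaneous dicloxacillin doses were given to NMRI mice. EDTA plasma was assayed by microbiological bioassay with S. lutea ATCC 9391 (detection limit 1.5 mg/liter, linear to 100 mg/liter, CV ~5%). Cmax was obtained by noncompartmental analysis.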

[10] = Ratio of fAUC (24 hrs) in NMRI mouse at 76 mg/kg administered every 2 hrs to MIC for Staphylococcus aureus E19977; type: functional
Outline: (§4)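 Modeled free AUC over 24 h divided by the MIC, not measured directly. Single subcutaneous DCX doses were given to NMRI mice, and plasma was assayed by S. lutea bioassay. Noncompartmental analysis used trapezoidal mean points plus a fitted monoexponential extrapolated to 24 h. Free fraction came from a square-root fit to plasma ultrafiltration binding (10–400 mg/liter spike, 1 h, 37°C). The MIC was measured by broth microdilution at pH 7.4.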

[11] = Ratio of fAUC (24 hrs) in NMRI mouse at 240 mg/kg administered every 6 hrs to MIC for Staphylococcus aureus E19977; type: functional; outline: as §4
[12] = Ratio of fCmax in NMRI mouse at 120 mg/kg administered every 3 hrs to MIC for Staphylococcus aureus E19977; type: functional
Outline: (§5)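 Free Cmax/MIC was modelled, not measured. Single-dose subcutaneous plasma curves from NMRI mice were projected to the multiple-dose regimens. Free fraction came from a square-root fit of unbound fraction versus total concentration. Binding was measured by ultrafiltration of mouse plasma spiked with 10–400 mg/liter and held 1 h at 37°C. MIC was for strain E19977.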

[13] = Ratio of fCmax in NMRI mouse at 160 mg/kg administered every 3 hrs to MIC for Staphylococcus aureus E19977; type: functional; outline: as §5
[14] = Ratio of fCmax in NMRI mouse at 200 mg/kg administered every 4 hrs to MIC for Staphylococcus aureus E19977; type: functional; outline: as §5
Mus musculus [15] = organism: Mus musculus; assay: Protein binding in NMRI mouse at 60 mg/l by ultrafiltration; type: ADME, organism-based; settings: in vivo
Outline: (§6)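 Plasma binding was measured by ultrafiltration. EDTA blood from healthy mice, or from NMRI mice infected intraperitoneally for 6 h with E19977, was spiked with DCX at 10–400 mg/liter, with PBS controls. Samples were held 1 h at 37°C, then centrifuged through 30-kDa filters at 3,000 × g for 8 min at 37°C. Total and filtrate drug were measured by S. lutea bioassay.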

Mus musculus [16] = organism: Mus musculus; assay: Protein binding in NMRI mouse infected with Staphylococcus aureus E19977 at 270 mg/l by ultrafiltration; type: ADME, organism-based; settings: in vivo; outline: as §6
Staphylococcus aureus [17] = assay: Bactericidal activity against Staphylococcus aureus E19977 infected in human THP1 cells assessed as log reduction in bacterial count at 10 times MIC after 24 hrs by time-kill assay; type: functional, THP-1; outline: as §3
Staphylococcus aureus [18] = assay: Bactericidal activity against Staphylococcus aureus ATCC 25923 infected in human THP1 cells assessed as log reduction in bacterial count at 100 times MIC after 24 hrs by time-kill assay; type: functional, THP-1; outline: as §3
Staphylococcus aureus [19] = assay: Bacteriostatic activity against Staphylococcus aureus ATCC 25923 infected in human THP-1 cells at compound MIC after 24 hrs; type: functional, organism-based; outline: as §1
Staphylococcus aureus [20] = assay: Bacteriostatic activity against Staphylococcus aureus E19977 infected in human THP-1 cells at 100 times MIC after 5 hrs; type: functional, organism-based; outline: as §1
Staphylococcus aureus [21] = assay: Bacteriostatic activity against Staphylococcus aureus E19977 infected in human THP-1 cells at 10 times MIC after 5 hrs; type: functional, organism-based; outline: as §1
[22] = fT>MIC in Staphylococcus aureus E19977 infected NMRI mouse at 80 mg/kg administered every 3 hrs
Staphylococcus aureus [23] = assay: Antimicrobial activity against Staphylococcus aureus ATCC 25923 by broth microdilution method at pH 7.4

Cc1onc(-c2c(Cl)cccc2Cl)c1C(=O)N[C@@H]1C(=O)N2[C@@H]1SC(C)(C)[C@@H]2C(=O)O [DICLOXACILLIN]
fT>MIC [1]: 57.5%
Activity (Staphylococcus aureus [2]): 0.07 mg/L
Activity (Staphylococcus aureus [3]): Active
FC (Staphylococcus aureus [4]): 3
FC (Staphylococcus aureus [5]): 3
FC (Staphylococcus aureus [6]): <1
FC (Staphylococcus aureus [7]): 1
AUC at 24 h [8]: 21400 ng·h/mL
Cmax [9]: 90.1 µg/mL
fAUC/MIC [10]: 227.43 h
fAUC/MIC [11]: 572.83 h
Ratio [12]: 61.6
Ratio [13]: 81.58
Ratio [14]: 101.92
Activity (Mus musculus [15]): 89.5%
Activity (Mus musculus [16]): 80.7%
FC (Staphylococcus aureus [17]): <1
FC (Staphylococcus aureus [18]): <1
Activity (Staphylococcus aureus [19]): Active
Activity (Staphylococcus aureus [20]): Active
Activity (Staphylococcus aureus [21]): Active
fT>MIC [22]: 66.67%
MIC (Staphylococcus aureus [23]): 0.125 µg/mL (≈ 0.266 µM)
